Reference: ChEMBL document CHEMBL3804761, “Synthesis of a stable and orally bioavailable englerin analogue” (Bioorg Med Chem Lett, 2016)

Columns and labels:
Format in all cases: functional
[1] = Growth inhibition of human OVCAR4 cells assessed as cell growth at 10 uM incubated for 48 hrs by sulforhodamine B assay relative to control; settings: OVCAR-4, 48 h, read-out: Activity
Procedure, shortened: (§1)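 Run in the standard NCI 60-cell-line screen. Cells were exposed to drug for two days, and the read-out was sulforhodamine B staining. Compound was tested at a single final concentration of 10 µM in every line, and results are reported as growth percent.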

[2] = Growth inhibition of human SF295 cells assessed as cell growth at 10 uM incubated for 48 hrs by sulforhodamine B assay relative to control; settings: SF-295, 48 h, read-out: Activity; procedure, shortened: as §1
M14 = experiment: Growth inhibition of human M14 cells assessed as cell growth at 10 uM incubated for 48 hrs by sulforhodamine B assay relative to control; settings: M14, 48 h, read-out: Activity; procedure, shortened: as §1
[3] = Growth inhibition of human UACC257 cells incubated for 48 hrs by sulforhodamine B assay; settings: UACC-257, 48 h
Procedure, shortened: (§2)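 Tested in the standard NCI 60-cell-line protocol with two-day drug exposure and a sulforhodamine B endpoint. Compounds were first screened at a single final concentration of 10 µM, reported as growth percent. They were then run as five 10-fold dilutions starting from a high concentration of 100 µM to give dose-response curves.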

SK-MEL-2 = experiment: Growth inhibition of human SK-MEL-2 cells incubated for 48 hrs by sulforhodamine B assay; settings: SK-MEL-2, 48 h
Procedure, shortened: (§3)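 NCI 60-cell-line panel, standard protocol. Cells exposed to compound for two days, growth read by sulforhodamine B staining. Tested at five 10-fold dilutions, top concentration 100 µM, to give dose-response curves.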

[4] = Growth inhibition of human SKOV3 cells incubated for 48 hrs by sulforhodamine B assay; settings: SK-OV-3, 48 h; procedure, shortened: as §2
NCI-H226 = experiment: Growth inhibition of human NCI-H226 cells assessed as cell growth at 10 uM incubated for 48 hrs by sulforhodamine B assay relative to control; settings: NCI-H226, 48 h, read-out: Activity; procedure, shortened: as §1
[5] = Growth inhibition of human OVCAR5 cells assessed as cell growth at 10 uM incubated for 48 hrs by sulforhodamine B assay relative to control; settings: OVCAR-5, 48 h, read-out: Activity; procedure, shortened: as §1
HT-29 = experiment: Growth inhibition of human HT-29 cells incubated for 48 hrs by sulforhodamine B assay; settings: HT-29, 48 h; procedure, shortened: as §3
786-0 = experiment: Growth inhibition of human 786-0 cells incubated for 48 hrs by sulforhodamine B assay; settings: 786-0, 48 h; procedure, shortened: as §3
[6] = Growth inhibition of human HCC2998 cells incubated for 48 hrs by sulforhodamine B assay; settings: HCC 2998, 48 h; procedure, shortened: as §3
SK-MEL-28 [7] = experiment: Growth inhibition of human SK-MEL-28 cells incubated for 48 hrs by sulforhodamine B assay; settings: SK-MEL-28, 48 h; procedure, shortened: as §3
[8] = Growth inhibition of human PC3 cells incubated for 48 hrs by sulforhodamine B assay; settings: PC-3, 48 h; procedure, shortened: as §3
[9] = Growth inhibition of human UACC257 cells assessed as cell growth at 10 uM incubated for 48 hrs by sulforhodamine B assay relative to control; settings: UACC-257, 48 h, read-out: Activity
Procedure, shortened: (§4)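 NCI 60-cell line standard protocol, one-dose screen: single final concentration 10 µM, 2-day drug exposure, sulforhodamine B (SRB) endpoint; read-out is growth percent relative to untreated control.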

[10] = Growth inhibition of human SF268 cells incubated for 48 hrs by sulforhodamine B assay; settings: SF-268, 48 h; procedure, shortened: as §3
[11] = Growth inhibition of human SW620 cells incubated for 48 hrs by sulforhodamine B assay; settings: SW-620, 48 h; procedure, shortened: as §2
[12] = Growth inhibition of human SNB75 cells incubated for 48 hrs by sulforhodamine B assay; settings: SNB-75, 48 h; procedure, shortened: as §2
[13] = Growth inhibition of human BT549 cells incubated for 48 hrs by sulforhodamine B assay; settings: BT-549, 48 h; procedure, shortened: as §3
SN12C = experiment: Growth inhibition of human SN12C cells assessed as cell growth at 10 uM incubated for 48 hrs by sulforhodamine B assay relative to control; settings: read-out: Activity; procedure, shortened: as §1
[14] = Growth inhibition of human UO31 cells incubated for 48 hrs by sulforhodamine B assay; settings: UO-31, 48 h; procedure, shortened: as §2
SK-MEL-28 [15] = experiment: Growth inhibition of human SK-MEL-28 cells assessed as cell growth at 10 uM incubated for 48 hrs by sulforhodamine B assay relative to control; settings: SK-MEL-28, 48 h, read-out: Activity; procedure, shortened: as §1
T47D = experiment: Growth inhibition of human T47D cells assessed as cell growth at 10 uM incubated for 48 hrs by sulforhodamine B assay relative to control; settings: read-out: Activity; procedure, shortened: as §4
[16] = Growth inhibition of human OVCAR8 cells incubated for 48 hrs by sulforhodamine B assay; settings: OVCAR-8, 48 h; procedure, shortened: as §3
A498 = experiment: Growth inhibition of human A498 cells assessed as cell growth at 10 uM incubated for 48 hrs by sulforhodamine B assay relative to control; settings: A498, 48 h, read-out: Activity
MDA-MB-468 = experiment: Growth inhibition of human MDA-MB-468 cells incubated for 48 hrs by sulforhodamine B assay; settings: MDA-MB-468, 48 h; procedure, shortened: as §3
NCI-H322M = experiment: Growth inhibition of human NCI-H322M cells incubated for 48 hrs by sulforhodamine B assay; procedure, shortened: as §3
CCRF-CEM = experiment: Growth inhibition of human CCRF-CEM cells assessed as cell growth at 10 uM incubated for 48 hrs by sulforhodamine B assay relative to control; settings: read-out: Activity
Procedure, shortened: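 Single-dose screen in the NCI 60-cell-line panel at one final concentration of 10 µM. Two-day drug exposure with a sulforhodamine B endpoint. Values are growth percent for each cell line.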

[17] = read-out: pLC50 (the source's name) (converted)

Compound: CC(C)[C@@]12C[C@@H](NC(=O)CO)[C@@](C)(O1)[C@@H]1CC[C@@H](C)[C@H]1[C@@H]2OC(=O)/C=C/C1CCCCC1
- growth at 10 µM [1]: 98.6%
- growth at 10 µM [2]: 86.3%
- growth at 10 µM (M14): 104%
- GI50 [3]: > 44.7 µM
- CC50 [3, 17]: > 44.7 µM
- TGI ([3]; read-out: pTGI (converted)): > 44.7 µM
- GI50 (SK-MEL-2): > 44.7 µM
- LC50 (SK-MEL-2): > 44.7 µM
- TGI (SK-MEL-2; read-out: pTGI (converted)): > 44.7 µM
- GI50 [4]: > 44.7 µM
- LC50 [4]: > 44.7 µM
- TGI ([4]; read-out: pTGI (converted)): > 44.7 µM
- growth at 10 µM (NCI-H226): 96.2%
- growth at 10 µM [5]: 92.6%
- GI50 (HT-29): > 44.7 µM
- LC50 (HT-29): > 44.7 µM
- TGI (HT-29; read-out: pTGI (converted)): > 44.7 µM
- GI50 (786-0): > 44.7 µM
- LC50 (786-0): > 44.7 µM
- TGI (786-0; read-out: pTGI (converted)): > 44.7 µM
- GI50 [6]: > 44.7 µM
- LC50 [6]: > 44.7 µM
- TGI ([6]; read-out: pTGI (converted)): > 44.7 µM
- GI50 (SK-MEL-28 [7]): > 44.7 µM
- LC50 (SK-MEL-28 [7]): > 44.7 µM
- TGI (SK-MEL-28 [7]; read-out: pTGI (converted)): > 44.7 µM
- GI50 [8]: > 44.7 µM
- CC50 [8, 17]: > 44.7 µM
- TGI ([8]; read-out: pTGI (converted)): > 44.7 µM
- growth at 10 µM [9]: 98.2%
- GI50 [10]: > 44.7 µM
- LC50 (lethal concentration, 50% net cell kill) [10]: > 44.7 µM
- TGI ([10]; read-out: pTGI (converted)): > 44.7 µM
- GI50 [11]: > 44.7 µM
- LC50 (50% lethal concentration) [11]: > 44.7 µM
- TGI ([11]; read-out: pTGI (converted)): > 44.7 µM
- GI50 [12]: > 44.7 µM
- LC50 [12]: > 44.7 µM
- TGI ([12]; read-out: pTGI (converted)): > 44.7 µM
- GI50 [13]: > 44.7 µM
- CC50 [13, 17]: > 44.7 µM
- TGI ([13]; read-out: pTGI (converted)): > 44.7 µM
- growth at 10 µM (SN12C): 86.7%
- GI50 [14]: 10 µM
- CC50 [14, 17]: > 44.7 µM
- TGI ([14]; read-out: pTGI (converted)): 30.2 µM
- growth at 10 µM (SK-MEL-28 [15]): 98.9%
- growth at 10 µM (T47D): 102%
- GI50 [16]: 28.2 µM
- LC50 (concentration killing 50% of cells) [16]: > 44.7 µM
- TGI ([16]; read-out: pTGI (converted)): > 44.7 µM
- growth at 10 µM (A498): 41%
- GI50 (MDA-MB-468): > 44.7 µM
- CC50 (MDA-MB-468; [17]): > 44.7 µM
- TGI (MDA-MB-468; read-out: pTGI (converted)): > 44.7 µM
- GI50 (NCI-H322M): > 44.7 µM
- LC50 (NCI-H322M): > 44.7 µM
- TGI (NCI-H322M; read-out: pTGI (converted)): > 44.7 µM
- growth at 10 µM (CCRF-CEM): 128%
